Read-outs that look alike come from different tables or passages of the source.
Assays:
Type in all cases: cell-based
human CB2 receptors = human CB2 receptors (Homo sapiens, UniProt P34972)
cytotoxicity assay = details: 5 μM
[1] = system: osteoclast (OCL) formation; test: osteoclast; details: mouse bone marrow mononuclear cells, RANKL plus MCSF
Procedure, shortened: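 Test compound was given at concentrations including 0.1, 1 and 5 μM, alongside a vehicle control. The read-out was inhibition of osteoclastogenesis, expressed as percent suppression of osteoclast formation. Each experiment was run in triplicate, and data were reported as means ± standard deviation.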

human CB2 receptors, sequence (P34972 whole entry): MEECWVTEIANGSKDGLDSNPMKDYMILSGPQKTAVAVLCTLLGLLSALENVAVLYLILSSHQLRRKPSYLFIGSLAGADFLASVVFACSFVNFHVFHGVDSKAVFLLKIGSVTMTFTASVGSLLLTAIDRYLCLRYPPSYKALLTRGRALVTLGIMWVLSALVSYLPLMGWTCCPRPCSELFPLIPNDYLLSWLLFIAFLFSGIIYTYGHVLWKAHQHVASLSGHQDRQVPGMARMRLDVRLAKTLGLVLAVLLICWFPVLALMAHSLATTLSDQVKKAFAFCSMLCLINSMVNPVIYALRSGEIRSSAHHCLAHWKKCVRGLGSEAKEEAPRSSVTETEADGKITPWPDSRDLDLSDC

Structure (SMILES) | functional behaviour at CB2 receptor (human CB2 receptors) | cytotoxic effects (cytotoxicity assay) | inhibition of osteoclastogenesis (in words) [1] | functional behaviour at CB2 receptor (human CB2 receptors; based on LANCE signal change)
CCN(CC)c1ccc(CN(c2ccccc2)S(=O)(=O)c2ccc(C)cc2)cc1 [Compound 34] | behaved as CB2 receptor inverse agonists | without showing any cytotoxic effects | great inhibition of osteoclastogenesis | –
COc1ccc(S(=O)(=O)N(Cc2ccc(N3CCCCC3)cc2)c2ccccc2)cc1 [Compound 47] | – | – | – | behaved as CB2 receptor inverse agonists
CCN(CC)c1ccc(CN(c2ncc(C)s2)S(=O)(=O)c2ccc(OC)cc2)cc1 [Compound 45] | – | – | great inhibition of osteoclastogenesis | behaved as CB2 receptor inverse agonists
CCN(CC)c1ccc(CN(c2ccccc2)S(=O)(=O)c2ccc(OC)cc2)cc1 [Compound 39] | – | – | great inhibition of osteoclastogenesis | behaved as CB2 receptor inverse agonists
